Experimental data: ChEMBL document CHEMBL3351723, “New derivatives of lupane triterpenoids disturb breast cancer mitochondria and induce cell death” (Bioorg Med Chem, 2014)
Active and inactive are the calls of the source.

Columns and labels:
[1] = Cytotoxicity against human MCF12A cells at 0.125 to 2 ug/ml after 1 to 5 days by sulforhodamine B assay; format: cell-based; conditions: mcf-12a
Procedure, shortened: (§1)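 Non-tumor cells seeded at 2×10^4 cells/ml and treated 24 h after seeding, in high-glucose DMEM with pyruvate, 10% FBS and penicillin-streptomycin, 37°C, 5% CO2. Compound exposure 0.125–2 μg/ml for 1, 3 and 5 days, with vehicle controls. Cells fixed and stained with sulforhodamine B for total cell mass. Data given as % of untreated control at each time point; five independent experiments.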

BJ = assay: Cytotoxicity against human BJ cells at 0.125 to 2 ug/ml after 1 to 5 days by sulforhodamine B assay; format: cell-based; procedure, shortened: as §1
[2] = Cell cycle arrest against human Hs578T cells assessed as increase in cells at G0/G1 phase at 0.5 ug/ml after 24 to 48 hrs by propidium iodide staining based flow cytometry; format: functional; conditions: Hs-578T
Procedure, shortened: (§2)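 Log-phase Hs578T cells exposed 24 and 48 h to 0.5 μg/ml. Adherent plus floating cells fixed in cold 70% ethanol, kept overnight at -20°C, washed into PBS-T (132 mM NaCl, 4 mM KCl, 1.2 mM NaH2PO4, 0.1% Tween). Treated with 20 μg/ml RNase for 45 min at 37°C, then propidium iodide for 30 min at 37°C. Phase percentages read by flow cytometry. Mean ± SEM, 5 experiments.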

[3] = Cell cycle arrest against human Hs578T cells assessed as decrease in cells at S phase at 0.5 ug/ml after 24 to 48 hrs by propidium iodide staining based flow cytometry; format: functional; conditions: Hs-578T; procedure, shortened: as §2
Hs-578T [4] = assay: Cytotoxicity against human Hs578T cells at 0.125 to 2 ug/ml incubated for 6 hrs folowed by drug wash out and fresh medium addition and measured 5 days after wash out; format: functional, cell-based
MDA-MB-231 [5] = assay: Cytotoxicity against human MDA-MB-231 cells at 0.125 to 2 ug/ml after 1 to 5 days by sulforhodamine B assay in presence of taxol; format: functional, cell-based
Hs-578T [6] = assay: Cytotoxicity against human Hs578T cells at 0.125 to 2 ug/ml after 1 to 5 days by sulforhodamine B assay in presence of taxol; format: functional, cell-based
MCF7 [7] = assay: Cytotoxicity against human MCF7 cells at 0.125 to 2 ug/ml after 1 to 5 days by sulforhodamine B assay in presence of taxol; format: functional, cell-based
[8] = Cell cycle arrest against human Hs578T cells assessed as decrease in cells at G2/M phase at 0.5 ug/ml after 24 to 48 hrs by propidium iodide staining based flow cytometry; format: functional; conditions: Hs-578T; procedure, shortened: as §2
MDA-MB-231 [9] = assay: Cytotoxicity against human MDA-MB-231 cells at 0.125 to 2 ug/ml after 1 to 5 days by sulforhodamine B assay; format: functional, cell-based
Procedure, shortened: (§3)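 Sulforhodamine B growth assay in high-glucose DMEM with 10% FBS. Cancer cells seeded at 1×10^4 cells/ml; compound (0.125–2 μg/ml) added 24 h after seeding and left for 1, 3 or 5 days. Cells fixed, total mass stained. Expressed as % of untreated cells at the same time point. Mean ± SEM, five independent experiments.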

Hs-578T [10] = assay: Cytotoxicity against human Hs578T cells at 0.125 to 2 ug/ml after 1 to 5 days by sulforhodamine B assay; format: functional, cell-based; procedure, shortened: as §3
MCF7 [11] = assay: Cytotoxicity against human MCF7 cells at 0.125 to 2 ug/ml after 1 to 5 days by sulforhodamine B assay; format: functional, cell-based; procedure, shortened: as §3

C=C(C)[C@@H]1CC[C@]2(COC(=O)C[n+]3ccc(C)cc3C)CC[C@]3(C)[C@H](CC[C@@H]4[C@@]5(C)CC[C@H](OC(=O)C[n+]6ccc(C)cc6C)C(C)(C)[C@@H]5CC[C@]43C)[C@@H]12.[Cl-].[Cl-]
Toxic: Activity [1] | Activity (BJ)
active: G0/G1 cell cycle arrest [2] | inhibition [3] | inhibition (Hs-578T [4])

C=C(C)[C@@H]1CC[C@]2(COC(=O)C(C)[n+]3ccc(N(C)C)cc3)CC[C@]3(C)[C@H](CC[C@@H]4[C@@]5(C)CC[C@H](OC(=O)C(C)[n+]6ccc(N(C)C)cc6)C(C)(C)[C@@H]5CC[C@]43C)[C@@H]12.[Cl-].[Cl-] (some centres not stated)
active: inhibition (MDA-MB-231 [5]) | inhibition (Hs-578T [6]) | inhibition (MCF7 [7]) | Activity [2] | inhibition [3] | inhibition [8] | inhibition (Hs-578T [4])
Toxic: Activity [1] | Activity (BJ)

C=C(C)[C@@H]1CC[C@]2(COC(=O)CCC[n+]3ccc(N(C)C)cc3)CC[C@]3(C)[C@H](CC[C@@H]4[C@@]5(C)CC[C@H](OC(=O)CCC[n+]6ccc(N(C)C)cc6)C(C)(C)[C@@H]5CC[C@]43C)[C@@H]12.[Br-].[Br-]
Toxic: Activity [1] | Activity (BJ)
active: inhibition (MDA-MB-231 [9]) | inhibition (Hs-578T [10]) | inhibition (MCF7 [11]) | Activity [2] | inhibition [3] | inhibition (Hs-578T [4])
